The text below walks through data of ChEMBL document CHEMBL5696442, “Discovery of type II inhibitors of TGFβ-activated kinase 1 (TAK1) and mitogen-activated protein kinase kinase kinase kinase 2 (MAP4K2)” (J Med Chem, 2015).

The target of experiment [1] is Tyrosine-protein kinase Lyn (Homo sapiens, UniProt P07948). Put plainly: Inhibition of LYN (unknown origin) Lys1 labeling site by KiNativ Profiling analysis.
Experiment [2] addresses T1, Serine/threonine-protein kinase Chk1 (Homo sapiens) (UniProt O14757).
T1 sequence (whole entry): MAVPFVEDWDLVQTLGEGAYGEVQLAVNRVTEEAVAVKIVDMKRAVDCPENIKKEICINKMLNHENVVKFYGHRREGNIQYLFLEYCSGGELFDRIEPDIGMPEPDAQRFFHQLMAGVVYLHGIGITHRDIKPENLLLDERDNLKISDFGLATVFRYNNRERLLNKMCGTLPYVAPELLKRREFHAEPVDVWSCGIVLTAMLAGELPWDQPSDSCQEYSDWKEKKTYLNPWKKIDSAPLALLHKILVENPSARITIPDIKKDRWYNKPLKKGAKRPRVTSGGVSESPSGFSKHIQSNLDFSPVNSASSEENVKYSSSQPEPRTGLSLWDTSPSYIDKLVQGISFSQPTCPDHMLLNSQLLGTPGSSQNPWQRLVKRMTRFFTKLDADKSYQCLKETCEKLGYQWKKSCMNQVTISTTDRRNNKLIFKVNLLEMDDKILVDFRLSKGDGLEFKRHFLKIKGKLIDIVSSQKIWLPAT
The experiment can be described thus: Inhibition of CHK1 Lys2 labeling site harbouring DIKPENLLLDER in human A-375 cells at 5 uM by KiNativ Profiling analysis relative to control. Type of experiment: cell-based. The method, boiled down: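 Live A375 melanoma cells were treated with compound at 5 or 0.5 μM. The cells were then lysed, and the lysates were labeled with a lysine-reactive ATP or ADP-biotin acyl probe (KiNativ). Inhibition is the compound's protection of each kinase labeling-site peptide from probe labeling, relative to untreated control.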

Experiment [3] addresses Casein kinase II subunit alpha (Homo sapiens) (UniProt P68400). Put plainly: Inhibition of CK2a1 Protein Kinase Domain in human A-375 cells at 5 uM by KiNativ Profiling analysis relative to control. Type of experiment: cell-based. The method, boiled down: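 Intact A375 melanoma cells were treated with compound at 5 or 0.5 μM, then lysed. Lysate kinases were labeled with a lysine-reactive ATP or ADP-biotin probe (KiNativ). Inhibition is read as protection of each kinase labeling site from probe labeling.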

The target in experiment [4] is T2, Serine/threonine-protein kinase Nek8 (Homo sapiens) (UniProt Q86SG6).
T2 sequence (whole entry): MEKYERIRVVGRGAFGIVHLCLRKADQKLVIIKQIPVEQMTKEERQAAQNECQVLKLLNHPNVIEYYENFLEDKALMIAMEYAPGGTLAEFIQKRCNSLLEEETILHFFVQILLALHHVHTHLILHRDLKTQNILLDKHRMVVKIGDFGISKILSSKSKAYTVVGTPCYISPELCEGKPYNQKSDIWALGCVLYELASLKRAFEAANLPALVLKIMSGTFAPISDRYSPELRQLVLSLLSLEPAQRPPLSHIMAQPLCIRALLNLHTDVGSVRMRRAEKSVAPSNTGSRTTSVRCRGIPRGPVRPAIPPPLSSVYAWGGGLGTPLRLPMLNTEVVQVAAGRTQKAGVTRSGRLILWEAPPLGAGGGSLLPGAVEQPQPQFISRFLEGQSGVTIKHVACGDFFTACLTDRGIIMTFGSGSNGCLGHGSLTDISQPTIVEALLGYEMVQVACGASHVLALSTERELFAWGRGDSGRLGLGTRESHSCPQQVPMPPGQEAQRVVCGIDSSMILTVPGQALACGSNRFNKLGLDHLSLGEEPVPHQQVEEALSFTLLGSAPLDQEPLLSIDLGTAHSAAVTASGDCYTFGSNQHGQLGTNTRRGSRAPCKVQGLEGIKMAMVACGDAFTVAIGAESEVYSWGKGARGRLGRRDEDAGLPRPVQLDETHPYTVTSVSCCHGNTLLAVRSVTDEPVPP
The experiment can be described thus: Inhibition of NEK8 Lys2 labeling site in human A-375 cells at 0.5 uM by KiNativ Profiling analysis relative to control. In kind it is cell-based.

The target of experiment [5] is T3, Serine/threonine-protein kinase TBK1 (Homo sapiens) (UniProt Q9UHD2).
T3 sequence (whole entry): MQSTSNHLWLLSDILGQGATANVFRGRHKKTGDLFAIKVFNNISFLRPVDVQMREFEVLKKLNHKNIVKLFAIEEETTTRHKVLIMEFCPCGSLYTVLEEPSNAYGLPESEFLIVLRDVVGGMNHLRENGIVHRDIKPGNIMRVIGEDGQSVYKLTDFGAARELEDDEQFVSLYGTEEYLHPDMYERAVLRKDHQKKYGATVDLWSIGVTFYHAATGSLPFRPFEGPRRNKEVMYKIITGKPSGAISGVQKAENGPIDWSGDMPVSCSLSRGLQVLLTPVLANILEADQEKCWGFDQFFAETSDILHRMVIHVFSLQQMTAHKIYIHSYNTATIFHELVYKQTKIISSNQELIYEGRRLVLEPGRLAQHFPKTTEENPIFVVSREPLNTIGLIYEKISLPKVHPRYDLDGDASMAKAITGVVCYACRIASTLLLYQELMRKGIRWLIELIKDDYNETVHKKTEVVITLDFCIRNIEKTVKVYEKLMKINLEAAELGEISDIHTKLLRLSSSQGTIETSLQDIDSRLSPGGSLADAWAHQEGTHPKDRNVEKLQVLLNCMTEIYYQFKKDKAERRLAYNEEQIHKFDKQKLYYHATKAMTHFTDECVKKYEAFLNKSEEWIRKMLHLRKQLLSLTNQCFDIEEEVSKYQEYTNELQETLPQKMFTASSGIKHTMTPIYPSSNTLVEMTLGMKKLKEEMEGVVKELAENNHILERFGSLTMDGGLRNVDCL
Put plainly: Inhibition of TBK1 Lys1 labeling site in human A-375 cells at 0.5 uM by KiNativ Profiling analysis relative to control. Type of experiment: cell-based.

For experiment [6], the target named is T4, Serine/threonine-protein kinase NLK (Homo sapiens) (UniProt Q9UBE8).
T4 sequence (whole entry): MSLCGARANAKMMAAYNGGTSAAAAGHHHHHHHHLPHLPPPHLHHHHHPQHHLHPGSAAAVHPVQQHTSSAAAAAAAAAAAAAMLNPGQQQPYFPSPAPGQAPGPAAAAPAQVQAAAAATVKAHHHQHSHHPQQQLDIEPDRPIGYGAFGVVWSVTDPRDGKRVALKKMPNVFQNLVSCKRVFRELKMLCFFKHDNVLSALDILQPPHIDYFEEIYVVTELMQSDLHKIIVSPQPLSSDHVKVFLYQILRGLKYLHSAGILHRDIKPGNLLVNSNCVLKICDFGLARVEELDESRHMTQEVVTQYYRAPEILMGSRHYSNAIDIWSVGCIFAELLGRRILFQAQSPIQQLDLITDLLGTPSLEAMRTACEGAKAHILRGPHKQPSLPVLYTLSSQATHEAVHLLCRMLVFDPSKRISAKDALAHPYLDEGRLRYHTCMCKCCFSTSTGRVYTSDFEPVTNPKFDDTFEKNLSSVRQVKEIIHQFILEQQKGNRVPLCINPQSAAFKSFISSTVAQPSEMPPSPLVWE
Put plainly: Inhibition of NLK Lys2 labeling site in human A-375 cells at 0.05 uM by KiNativ Profiling analysis relative to control. Type of experiment: cell-based.

Sequence of Casein kinase II subunit alpha (Homo sapiens) (P68400 whole entry, looked up, the tested form may be a part): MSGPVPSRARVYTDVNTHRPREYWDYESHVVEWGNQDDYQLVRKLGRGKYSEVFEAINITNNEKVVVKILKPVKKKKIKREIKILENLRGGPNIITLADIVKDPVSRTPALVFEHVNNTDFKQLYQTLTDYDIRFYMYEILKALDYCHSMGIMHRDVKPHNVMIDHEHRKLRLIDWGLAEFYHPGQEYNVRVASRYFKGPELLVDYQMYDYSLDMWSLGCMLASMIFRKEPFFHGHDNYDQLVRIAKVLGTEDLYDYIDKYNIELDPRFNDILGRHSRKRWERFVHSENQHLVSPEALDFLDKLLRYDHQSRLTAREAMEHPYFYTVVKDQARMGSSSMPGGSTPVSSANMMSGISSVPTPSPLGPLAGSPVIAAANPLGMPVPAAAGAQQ
Sequence of Tyrosine-protein kinase Lyn (P07948 whole entry): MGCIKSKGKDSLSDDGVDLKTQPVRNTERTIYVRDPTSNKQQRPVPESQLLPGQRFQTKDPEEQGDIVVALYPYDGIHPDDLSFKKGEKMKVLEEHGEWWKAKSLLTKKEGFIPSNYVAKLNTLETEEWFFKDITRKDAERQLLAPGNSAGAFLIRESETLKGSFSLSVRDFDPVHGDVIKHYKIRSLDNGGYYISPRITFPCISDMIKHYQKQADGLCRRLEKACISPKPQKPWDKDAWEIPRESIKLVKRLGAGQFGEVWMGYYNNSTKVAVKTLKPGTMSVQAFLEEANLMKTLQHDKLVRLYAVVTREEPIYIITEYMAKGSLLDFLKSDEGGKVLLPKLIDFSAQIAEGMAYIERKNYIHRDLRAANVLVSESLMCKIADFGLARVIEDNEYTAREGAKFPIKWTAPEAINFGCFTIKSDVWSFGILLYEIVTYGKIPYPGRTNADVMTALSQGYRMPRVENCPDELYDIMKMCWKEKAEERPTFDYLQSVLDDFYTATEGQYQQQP

On to `CCN1CCN(Cc2ccc(NC(=O)c3ccc(C)c(/C=C/c4cnc5[nH]ccc5c4OC)c3)cc2C(F)(F)F)CC1`, for which it took 0.0295 µM to reach half-maximal inhibition in experiment [1] (IC50). Moreover, the inhibition in experiment [2] is -4.8%; in experiment [3], 1%; in experiment [4], -8.8%; in experiment [5], 28.7%; in experiment [6], 13.8%.

`CCN1CCN(Cc2ccc(NC(=O)c3ccc(C)c(Oc4ccnc5[nH]ccc45)c3)cc2C(F)(F)F)CC1` displayed an IC50 in experiment [1] of 0.0129 µM. Besides, the inhibition in experiment [2] is 40.1%; in experiment [3], 15.4%; in experiment [4] it was -9.5%; in experiment [5] it was 17.1%; in experiment [6], -5.6%.
